These results are taken from ChEMBL document CHEMBL1152376, “N-[(Dihydroxyphenyl)acyl]serotonins as potent inhibitors of tyrosinase from mouse and human melanoma cells” (Bioorg Med Chem Lett, 2009).

The IC50 is the concentration that gives 50% inhibition.

Data set [1] can be described thus: Cytotoxicity against mouse B16 cells assessed as cell viability at 20 uM after 2 days by tetrazolium reduction assay. It is filed as cell-based. The conditions noted are these: read-out: Activity. The essentials: (§1)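 B16 cells seeded at 1.5 × 10⁴ per well, cultured 1 day, then given compound in ethanol (stock 0–10 mM) and incubated 2 days. Medium aspirated and viability measured with a tetrazolium reagent. Values are means of 8 or 9 wells, with Student's t-test against control.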

Data set [2] deals with B16. The data set is described as follows: Cytotoxicity against mouse B16 cells assessed as cell viability at 10 to 30 uM after 2 days by tetrazolium reduction assay. The format is cell-based. To be noted: b16, 48 h. The essentials: as §1
The target in data set [3] is T1, Tyrosinase (Mus musculus) (UniProt P11344).
T1 sequence (whole entry): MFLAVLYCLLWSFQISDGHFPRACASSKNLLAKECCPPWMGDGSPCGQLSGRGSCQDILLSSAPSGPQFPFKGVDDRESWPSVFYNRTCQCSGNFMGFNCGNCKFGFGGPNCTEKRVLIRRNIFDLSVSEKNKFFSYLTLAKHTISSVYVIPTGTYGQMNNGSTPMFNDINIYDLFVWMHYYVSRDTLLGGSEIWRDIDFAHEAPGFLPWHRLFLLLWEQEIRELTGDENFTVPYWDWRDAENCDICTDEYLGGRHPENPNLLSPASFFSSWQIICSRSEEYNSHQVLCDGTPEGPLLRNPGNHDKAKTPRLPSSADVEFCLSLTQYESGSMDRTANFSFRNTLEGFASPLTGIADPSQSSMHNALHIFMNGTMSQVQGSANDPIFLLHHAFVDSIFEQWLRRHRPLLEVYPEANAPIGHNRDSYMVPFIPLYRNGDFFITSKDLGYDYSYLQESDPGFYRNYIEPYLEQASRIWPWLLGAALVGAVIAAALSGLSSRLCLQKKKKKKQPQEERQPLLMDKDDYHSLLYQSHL
The data set is described as follows: Inhibition of catecholase activity of tyrosinase in mouse B16 cells assessed as residual activity at […] measured after preincubation presence of L-DOPA substrate. The conditions noted are these: TDE = time-dependent effect. It is filed as cell-based. The essentials: (§2)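 Enzyme was preincubated with inhibitor (added in ethanol as a 20 mM stock) in 50 mM phosphate buffer pH 6.8, with or without 0.125 mM L-DOPA, at 37 °C for 5, 10, 20 or 30 min. Buffer containing 5.3 mM L-DOPA was then added and dopachrome read at 475 nm. Control (=100) was 31 min preincubation without inhibitor; mean ± sd, n = 3.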

Data set [4] has as its target T2, Tyrosinase (Mus musculus, UniProt P11344).
T2 sequence (P11344 whole entry): T1 sequence (whole entry)
The data set can be described thus: Inhibition of catecholase activity of tyrosinase in mouse B16 cells assessed as dopachrome formation. The format is cell-based.

For data set [5], the system named is B16. The data set can be described thus: Antimelanogenic activity in mouse B16 cells assessed as inhibition of extracellular melanin formation after 2 days. To be noted: B16, 48 h.
Data set [6] deals with T2, Tyrosinase. The data set is described as follows: Apparent noncompetitive inhibition of catecholase activity of tyrosinase in mouse B16 cells by Lineweaver-Burke plot analysis. It is filed as cell-based. The conditions noted are these: read-out: Ki(app). The essentials:
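Tyrosinase extracted from B16 cells (DMEM, 15% FBS) was assayed with L-DOPA in 50 mM phosphate buffer pH 6.8 at 37 °C. Dopachrome formation over 5 min was read at 475 nm (ε = 3700 M⁻¹ cm⁻¹). Inhibitor was tested at several fixed levels (e.g. 0–70 µM), L-DOPA was varied, Lineweaver–Burk lines were fitted by least squares, and apparent Ki was derived.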

The target of data set [7] is T1, Tyrosinase (Mus musculus). The data set is described as follows: Inhibition of catecholase activity of tyrosinase in mouse B16 cells assessed as residual activity at […] preincubated for 5 to 30 mins in absence of L-DOPA substrate. It is filed as cell-based. The essentials: as §2
Data set [8] deals with B16. The data set can be described thus: Cytotoxicity against mouse B16 cells assessed as cell viability at < 30 uM after 2 days by tetrazolium reduction assay. The conditions noted are these: b16, 48 h. It is filed as cell-based. The essentials: as §1
Data set [9] relates to B16. The data set can be described thus: Ratio of IC50 of drug to IC50 of kojic acid for antimelanogenic activity in mouse B16 cells. It is filed as functional. The essentials:
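B16 cells (1.5 × 10⁴ per well) were cultured 1 day, given compound in ethanol (stock 0–10 mM), and incubated 2 days. Medium darkening from extracellular melanin was read at 415 nm and IC50 derived.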

A short description of data set [10]: Antimelanogenic activity in human HMVII cells assessed as inhibition of intracellular melanin accumulation at 20 to 40 uM after 2 days. It is filed as functional, HMV-2.
In data set [11] the test system is B16. The data set is described as follows: Antimelanogenic activity in mouse B16 cells assessed as inhibition of intracellular melanin accumulation at 2 to 40 uM after 2 days. The format is functional, cell-based. The essentials: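 B16 cells grown in DMEM with 15% FBS, seeded at 7.5 × 10⁴ cells per well, cultured 1 day, then given compound in ethanol and incubated 2 days. Cells scraped, washed with PBS and sonicated in 0.2 ml 1 N NaOH. Intracellular melanin read as homogenate absorbance at 415 nm, expressed as % control.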

Data set [12] is described as follows: Cytotoxicity against human HMVII cells assessed as cell viability at 40 uM after 2 days by tetrazolium reduction assay. It is filed as cell-based. To be noted: hmv-2, 48 h. The essentials: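 HMV-II cells given compound in ethanol and incubated 2 days, then viability measured by tetrazolium reduction. Values are % control, mean ± SEM (n = 3–4) from a representative repeated experiment.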

The nature of data set [13]: Cytotoxicity against mouse B16 cells assessed as cell viability at 200 uM after 2 days by tetrazolium reduction assay. It is filed as cell-based. The conditions noted are these: read-out: Activity. The essentials:
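B16 mouse melanoma cells in DMEM with 15% FBS, seeded at 1.5 × 10⁴ cells per well and cultured 1 day. Compound then added in ethanol and incubated 2 days. Medium aspirated and viability read with a tetrazolium reagent. Means of 8 or 9 wells, Student's t-test versus control.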

Activity calls are given as the source filed them. The calls are words filed in the database; no cut-off is given here. Some results are limits rather than exact numbers.

As for `O=C(NCCc1ccc(O)cc1)c1ccc(O)c(O)c1`, the viability at 48 h, 20 µM in data set [1] worked out at 88%. Moreover, the Activity result in data set [2] is reported as “Toxic”.

As to `COc1ccc2[nH]cc(CCNC(=O)/C=C/c3ccc(O)c(O)c3)c2c1`, the viability at 48 h, 20 µM in [1] is 41%. Also, the Activity entry in data set [2] is “Toxic”.

For `CC(=O)NCCc1c[nH]c2ccc(O)cc12` [ACETYLSEROTONIN], the Activity result in data set [3] is “tde”. The IC50 in [4] is 311 µM; in data set [5] it was > 30 µM. Besides, the viability at 48 h, 20 µM in data set [1] was found to be 93%. Also, the Ki in data set [6] came out at 240 µM. In [7], the outcome was Active.

Take `O=C(/C=C/c1ccc(O)c(O)c1)NCCc1c[nH]c2ccc(O)cc12` [N-CAFFEOYLSEROTONIN]: the IC50 in data set [4] is 28 µM; in [5], 15 µM. Also, the viability at 48 h, 20 µM in data set [1] came out at 99%. Further, the Activity result in [8] was “Non-toxic”.

For the compound `O=C(NCCc1c[nH]c2ccccc12)c1ccc(O)cc1`, in data set [5], the 50% inhibitory concentration (IC50) is > 30 µM. Moreover, the viability at 48 h, 20 µM in [1] stood at 94%.

Turning to `COc1cc(/C=C/C(=O)NCCc2c[nH]c3ccc(O)cc23)ccc1O` [N-FERULOYL SEROTONIN], the IC50 in data set [4] amounted to 216 µM; in data set [5], 23 µM. The viability at 48 h, 20 µM in data set [1] is 100%. Also, the Activity result in data set [8] is “Non-toxic”.

Regarding `Oc1ccc2[nH]ccc2c1`, the IC50 in data set [4] was determined as 68 µM; in [5] it was 13 µM. The viability at 48 h, 20 µM in data set [1] worked out at 100%.

`O=C(NCCc1c[nH]c2ccccc12)c1ccccc1`: the viability at 48 h, 20 µM in data set [1] came out at 85%. Moreover, the Activity entry in data set [2] is on record as “Toxic”.

As to `O=C(/C=C/c1ccc(O)c(O)c1)NCCc1c[nH]c2ccccc12`, the viability at 48 h, 20 µM in data set [1] turned out to be 54%. The Activity entry in data set [2] is given as “Toxic”.

`O=C(NCCc1c[nH]c2ccc(O)cc12)c1ccc(O)cc1`: the figures for the IC50 in [4] and in [5] were 233 µM and > 30 µM, respectively. Also, in [1], the viability at 48 h, 20 µM amounted to 100%.

Turning to `NC(=O)c1ccc(O)c(O)c1` [PROTOCATECHUAMIDE], in [6] (in the assay text read “Competitive” for “Apparent noncompetitive”), the Ki is 3700 µM.

Turning to `O=C(NCCc1c[nH]c2ccc(O)cc12)c1ccccc1`, the half-inhibitory concentration (IC50) in [4] was 333 µM; in data set [5], > 30 µM. In addition, the viability at 48 h, 20 µM in data set [1] stood at 96%.

For the compound `NCCc1c[nH]c2ccc(O)cc12` [SEROTONIN], the concentration for half-maximal inhibition (IC50) in [4] was 550 µM; in data set [5], > 30 µM. Moreover, the viability at 48 h, 20 µM in data set [1] is 101%.

Take `O=C(/C=C/c1ccc(O)c(O)c1)NCCc1ccc(O)cc1`: in data set [1], the viability at 48 h, 20 µM worked out at 84%. The Activity result in data set [2] is listed as “Toxic”.

For the compound `O=C(NCCc1c[nH]c2ccc(O)cc12)c1ccc(O)c(O)c1`, the IC50 in data set [4] was found to be 73 µM; in [5], 3 µM. In data set [9], the “Ratio IC50” value turned out to be 40. Moreover, in data set [1], the viability at 48 h, 20 µM worked out at 99%. In addition, the “inhibition (INH)” value in data set [10] amounted to 20%. Further, in [6], the Ki turned out to be 64 µM. Moreover, the result in [11] was inactive. The Activity entry in [8] is given as “Non-toxic”; in [12], “Toxic”.

Consider `O=C(NCCc1c[nH]c2ccccc12)c1ccc(O)c(O)c1`, for which, in data set [1], the viability at 48 h, 20 µM was found to be 69%. In data set [2], the Activity entry is listed as “Toxic”.

As for `O=c1cc(CO)occ1O` [KOJIC ACID], in data set [13], the viability at 48 h, 200 µM is 99%. The IC50 in [5] worked out at 111 µM.

Consider `O=C(NCCc1c[nH]c2ccc(O)cc12)c1ccc(O)cc1O`, for which the concentration for half-maximal inhibition (IC50) in data set [4] stood at 42 µM; in [5], 15 µM. Also, the viability at 48 h, 20 µM in data set [1] was determined as 101%. Also, the Activity entry in data set [8] is reported as “Non-toxic”.

Consider `COc1cc(C(=O)NCCc2c[nH]c3ccc(O)cc23)ccc1O`, for which the IC50 in data set [4] is 211 µM; in [5], > 30 µM. For the same compound, in [1], the viability at 48 h, 20 µM turned out to be 93%. For the same compound, the Activity result in data set [8] is given as “Non-toxic”.

For the compound `COc1cc(/C=C/C(=O)NCCc2c[nH]c3ccccc23)ccc1O`, the IC50 in data set [5] was > 30 µM. The viability at 48 h, 20 µM in [1] stood at 102%.
